Experiments:
Assay type in all cases: functional
[1] = system: Schistosoma mansoni; experiment: Percent [3H]uridine incorporation relative to control at 50 ug/mL against hycanthone-sensitive schistosomes (% worms surviving in culture)
Outline: (§1)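 Hycanthone-sensitive Schistosoma mansoni worms exposed to compound in vitro. [3H]uridine incorporation into the worms was measured and expressed relative to untreated controls. Worm survival in culture was scored in parallel.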

[2] = system: Schistosoma mansoni; experiment: Percent [3H]uridine incorporation relative to controls for a dose of 75 ug/mL against hycanthone-resistant schistosomes
[3] = system: Schistosoma mansoni; experiment: Percent [3H]-uridine incorporation relative to controls for a dose of 100 ug/mL against hycanthone-sensitive schistosomes (% warms surviving in culture).; outline: as §1
[4] = system: Schistosoma mansoni; experiment: Percent [3H]uridine incorporation relative to controls for a dose of 50 ug/mL against hycanthone-resistant schistosomes
[5] = system: Schistosoma mansoni; experiment: Percent [3H]uridine incorporation relative to controls for a dose of 100 ug/mL against hycanthone-resistant schistosomes
[6] = system: Schistosoma mansoni; experiment: Percent [3H]uridine incorporation relative to controls for a dose of 100 ug/mL against hycanthone-sensitive schistosomes.(% warms surviving in culture).; outline: as §1
[7] = in the assay text read “at 75 ug/mL” for “at 50 ug/mL”

| SMILES | Incorporation [1, 7] [%] | Incorporation [2] [%] | Incorporation [1] [%] | Incorporation [3] [%] | Incorporation [4] [%] | Incorporation [5] [%] | Incorporation [6] [%] |
| --- | --- | --- | --- | --- | --- | --- | --- |
| COc1ccc(S(=O)(=O)N/N=C/c2cc3c(cc2[N+](=O)[O-])NC(CNC(C)C)CC3)cc1 (stereo not drawn) | 53 | 106 | – | – | – | – | – |
| CNC(=O)OCc1cc2c(cc1[N+](=O)[O-])NC(CNC(C)C)CC2 (stereo not drawn) | – | – | 22 | 21 | 100 | 100 | – |
| CC(C)NCC1CCc2cc(/C=N/NS(=O)(=O)c3ccc([N+](=O)[O-])cc3)c([N+](=O)[O-])cc2N1 (stereo not drawn) | 49 | 96 | – | – | – | – | – |
| CC(C)NCC1CCc2cc(CO)c([N+](=O)[O-])cc2N1 (stereo not drawn) [OXAMNIQUINE] | – | – | 14 | – | 97 | – | – |
| Cc1ccc(S(=O)(=O)N/N=C/c2cc3c(cc2[N+](=O)[O-])NC(CNC(C)C)CC3)cc1 (stereo not drawn) | – | – | 60 | – | 102 | 100 | 32 |
| Cc1cc(C)c(S(=O)(=O)N/N=C/c2cc3c(cc2[N+](=O)[O-])NC(CNC(C)C)CC3)c(C)c1 (stereo not drawn) | – | – | 24 | – | 100 | 100 | 20 |
